Measurements as given in ChEMBL document CHEMBL3425508, “Discovery of potent hexapeptide agonists to human neuromedin u receptor 1 and identification of their serum metabolites” (ACS Med Chem Lett, 2015).
pEC50: −log10 of the molar value. Each block holds one compound with its values, some of them ahead of it. Calls of active or inactive are those of the source. No cut-off for these calls is given here. Non-standard residues stand in square brackets, D forms with d. Residues, ends and D or L forms follow the SMILES beside them. *: point of attachment. Propanoyl(3-(3-pyridyl)) = O=C(CCc1cccnc1)*; Phe(4-F) = N[C@@H](Cc1ccc(F)cc1)C(=O)O; 2Nal = N[C@@H](Cc1ccc2ccccc2c1)C(=O)O; Acetyl(2-thienyl) = O=C(Cc1cccs1)*; 4Pal = N[C@@H](Cc1ccncc1)C(=O)O; 2Thi = N[C@@H](Cc1cccs1)C(=O)O

Legend:
Serum [1] = test: Drug metabolism in 25% rat serum assessed as formation of 2-thienylacetyl-Trp1-Phe2-OH at 1 mM at 37 degC by RP-HPLC method; assay type: ADME, cell-free; details: 1000 µM
Outline: (§1)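 Peptides incubated in 25% rat serum at 37 °C and sampled over time (10, 30, 60 min). Samples extracted on Sep-Pak C18 cartridges and analysed by C18 RP-HPLC with UV detection at 220 nm. Metabolites identified by mass spectrometry. Recovery of intact peptide measured at 10 or 60 min, in triplicate.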

Serum [2] = test: Drug metabolism in 25% rat serum assessed as formation of 2-thienylacetyl-Trp1-Phe2-Arg3-Pro4-Arg5-OH at 1 mM at 37 degC by RP-HPLC method; assay type: ADME, cell-free; details: 1000 µM; outline: as §1
Neuromedin-U receptor 2 [3] = target: T1, Neuromedin-U receptor 2 (Homo sapiens, UniProt Q9GZQ4); test: Agonist activity at human NMUR2 expressed in CHO cells assessed as intracellular calcium flux at 1 and 10 nM by Fluo-4 AM dye based fluorometric imaging method relative to 1000 nM human neuromedin U; assay type: functional, cell-based
[4] = Drug metabolism in 25% rat serum assessed as drug recovery at 1 mM incubated for 10 mins at 37 degC by RP-HPLC method; assay type: ADME, cell-free; details: read-out: Drug recovery; outline: as §1
Serum [5] = test: Drug metabolism in 25% rat serum assessed as cleavage at Phe(2)-Arg(3) site at 1 mM at 37 degC by RP-HPLC method; assay type: ADME, cell-free; details: 1000 µM; outline: as §1
Serum [6] = test: Drug metabolism in 25% rat serum assessed as cleavage at Arg(5)-Asn(6) site at 1 mM at 37 degC by RP-HPLC method; assay type: ADME, cell-free; details: 1000 µM; outline: as §1
[7] = target: T2, Neuromedin-U receptor 1 (Homo sapiens) (UniProt Q9HB89); test: Agonist activity at human NMUR1 expressed in CHO cells assessed as intracellular calcium flux at 1 and 10 nM by Fluo-4 AM dye based fluorometric imaging method relative to 1000 nM human neuromedin U; assay type: functional, cell-based
T2 sequence (whole entry): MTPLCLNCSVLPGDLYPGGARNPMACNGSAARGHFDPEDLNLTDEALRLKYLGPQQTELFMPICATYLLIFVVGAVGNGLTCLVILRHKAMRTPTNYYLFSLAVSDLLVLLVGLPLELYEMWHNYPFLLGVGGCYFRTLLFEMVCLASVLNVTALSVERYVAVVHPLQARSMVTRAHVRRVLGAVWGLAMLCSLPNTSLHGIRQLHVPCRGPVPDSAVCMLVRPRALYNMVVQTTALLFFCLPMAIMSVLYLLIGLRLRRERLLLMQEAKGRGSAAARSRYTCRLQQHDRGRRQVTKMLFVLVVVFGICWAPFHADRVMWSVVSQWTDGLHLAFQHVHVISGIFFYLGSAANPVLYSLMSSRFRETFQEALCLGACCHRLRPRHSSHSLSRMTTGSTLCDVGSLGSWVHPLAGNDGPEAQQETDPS

[8] = Drug metabolism in 25% rat serum assessed as drug recovery at 1 mM incubated for 60 mins at 37 degC by RP-HPLC method; assay type: ADME, cell-free; details: read-out: Drug recovery; outline: as §1
Serum [9] = test: Retention time in 25% rat serum treated with 1 mM (S)-2-((S)-2-((S)-1-((S)-2-((S)-2-((S)-3-(1H-indol-3-yl)-2-(2-(thiophen-2-yl)acetamido)propanamido)-3-(4-fluorophenyl)propanamido)-5-guanidinopentanoyl)pyrrolidine-2-carboxamido)-5-guanidinopentanamido)succinamide incubated for 10 mins at 37 degC by RP-HPLC method; assay type: ADME, cell-free; outline: as §1
Neuromedin-U receptor 2 [10] = target: T1, Neuromedin-U receptor 2; test: Agonist activity at human NMUR2 expressed in CHO cells assessed as intracellular calcium flux at by Fluo-4 AM dye based fluorometric imaging method; assay type: functional, cell-based
Outline: (§2)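 Dose–response Ca2+ mobilization in CHO cells stably expressing human NMUR1 or NMUR2. Peptides run at 10^-12–10^-6 M with hNMU as reference. EC50 and intrinsic activity derived from the curves. Triplicate determinations.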

Serum [11] = test: Drug degradation in 25% human serum at 1 mM at 37 degC by RP-HPLC method; assay type: ADME, cell-free; details: 1000 µM, TDE = time-dependent effect
Neuromedin-U receptor 2 [12] = target: T1, Neuromedin-U receptor 2; test: Intrinsic agonist activity at human NMUR2 expressed in CHO cells assessed as intracellular calcium flux at by Fluo-4 AM dye based fluorometric imaging method; assay type: functional, cell-based; outline: as §2
[13] = target: T2, Neuromedin-U receptor 1 (Homo sapiens); test: Intrinsic agonist activity at human NMUR1 expressed in CHO cells assessed as intracellular calcium flux at by Fluo-4 AM dye based fluorometric imaging method; assay type: functional, cell-based; outline: as §2
Neuromedin-U receptor 1 = target: T3, Neuromedin-U receptor 1 (Homo sapiens, UniProt Q9HB89); test: Agonist activity at human NMUR1 expressed in CHO cells assessed as intracellular calcium flux at by Fluo-4 AM dye based fluorometric imaging method; assay type: functional, cell-based; outline: as §2
T3 sequence (Q9HB89 whole entry): T2 sequence (whole entry)

Serum [14] = test: Drug metabolism in 25% rat serum assessed as cleavage at C-terminal Arg-Asn site at 1 mM at 37 degC by RP-HPLC method; assay type: ADME, cell-free; details: 1000 µM; outline: as §1

T1 sequence (Q9GZQ4 whole entry): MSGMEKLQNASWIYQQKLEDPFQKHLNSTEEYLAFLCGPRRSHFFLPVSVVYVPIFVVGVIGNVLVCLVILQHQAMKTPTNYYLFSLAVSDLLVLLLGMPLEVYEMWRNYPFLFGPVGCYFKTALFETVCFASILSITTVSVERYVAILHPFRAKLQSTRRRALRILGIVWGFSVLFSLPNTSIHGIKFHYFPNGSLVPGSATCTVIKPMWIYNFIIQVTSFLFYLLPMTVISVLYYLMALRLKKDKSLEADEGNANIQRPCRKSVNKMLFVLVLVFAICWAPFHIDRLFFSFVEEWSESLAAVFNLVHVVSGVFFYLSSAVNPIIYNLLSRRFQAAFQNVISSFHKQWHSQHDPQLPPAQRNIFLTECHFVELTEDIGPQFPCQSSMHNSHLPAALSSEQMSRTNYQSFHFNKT

Drug metabolism (Serum [1]): metabolite_detected | Drug metabolism (Serum [2]): metabolite_detected | Activity (Neuromedin-U receptor 2 [3]): Active | remaining at 10 min, 1000 µM [4]: 39.8% | Drug metabolism (Serum [5]): metabolite_detected | Drug metabolism (Serum [6]): metabolite_detected | Activity [7]: Active
Compound: N=C(N)NCCC[C@H](NC(=O)[C@@H]1CCCN1C(=O)[C@H](CCCNC(=N)N)NC(=O)[C@H](Cc1ccccc1)NC(=O)[C@H](Cc1c[nH]c2ccccc12)NC(=O)Cc1cccs1)C(=O)N[C@@H](CC(N)=O)C(N)=O ({Acetyl(2-thienyl)}-WFRPRN-NH2)

remaining at 1 h, 1000 µM [8]: 54% | Retention_time (Serum [9]): 43.7 min
Compound: N=C(N)NCCC[C@H](NC(=O)[C@@H]1CCCN1C(=O)[C@H](CCCNC(=N)N)NC(=O)[C@H](Cc1ccc(F)cc1)NC(=O)[C@H](Cc1c[nH]c2ccccc12)NC(=O)Cc1cccs1)C(=O)O ({Acetyl(2-thienyl)}-W[Phe(4-F)]RPR-OH)

pEC50 (Neuromedin-U receptor 2 [10]): 8.59 | Drug degradation (Serum [11]): tde | Intrinsic activity (Neuromedin-U receptor 2 [12]): 82% | Activity (Neuromedin-U receptor 2 [3]): Active | remaining at 10 min, 1000 µM [4]: 42.7% | Drug metabolism (Serum [5]): metabolite_detected | Intrinsic activity [13]: 95% | Drug metabolism (Serum [6]): metabolite_detected | Activity [7]: Active | pEC50 (Neuromedin-U receptor 1): 10.08
Compound: N=C(N)NCCC[C@H](NC(=O)[C@@H]1CCCN1C(=O)[C@H](CCCNC(=N)N)NC(=O)[C@H](Cc1ccc(F)cc1)NC(=O)[C@H](Cc1c[nH]c2ccccc12)NC(=O)Cc1cccs1)C(=O)N[C@@H](CC(N)=O)C(N)=O ({Acetyl(2-thienyl)}-W[Phe(4-F)]RPRN-NH2)

remaining at 10 min, 1000 µM [4]: 37% | Drug metabolism (Serum [5]): metabolite_notdetected | Drug metabolism (Serum [6]): metabolite_notdetected
Compound: H-FLFRPRN-NH2

Drug metabolism (Serum [14]): metabolite_detected | pEC50 (Neuromedin-U receptor 1): 9.85
Compound: H-FRVDEEFQSPFASQSRGYFLFRPRN-NH2

Second part, the compound before the results:

Compound: N=C(N)NCCC[C@H](NC(=O)[C@@H]1CCCN1C(=O)[C@H](CCCNC(=N)N)NC(=O)[C@H](Cc1c[nH]cn1)NC(=O)[C@H](Cc1c[nH]c2ccccc12)NC(=O)Cc1cccs1)C(=O)N[C@@H](CC(N)=O)C(N)=O ({Acetyl(2-thienyl)}-WHRPRN-NH2)
Activity (Neuromedin-U receptor 2 [3]): inactive | Activity [7]: inactive

Compound: N=C(N)NCCC[C@H](NC(=O)[C@@H]1CCCN1C(=O)[C@H](CCCNC(=N)N)NC(=O)[C@H](Cc1cccs1)NC(=O)[C@H](Cc1c[nH]c2ccccc12)NC(=O)Cc1cccs1)C(=O)N[C@@H](CC(N)=O)C(N)=O ({Acetyl(2-thienyl)}-W[2Thi]RPRN-NH2)
Activity (Neuromedin-U receptor 2 [3]): Active | Activity [7]: Active

Compound: N=C(N)NCCC[C@H](NC(=O)[C@@H]1CCCN1C(=O)[C@H](CCCNC(=N)N)NC(=O)[C@H](Cc1ccncc1)NC(=O)[C@H](Cc1c[nH]c2ccccc12)NC(=O)Cc1cccs1)C(=O)N[C@@H](CC(N)=O)C(N)=O ({Acetyl(2-thienyl)}-W[4Pal]RPRN-NH2)
Activity (Neuromedin-U receptor 2 [3]): inactive | Activity [7]: inactive

Compound: N=C(N)NCCC[C@H](NC(=O)[C@@H]1CCCN1C(=O)[C@H](CCCNC(=N)N)NC(=O)[C@H](Cc1ccccc1)NC(=O)[C@H](Cc1ccccc1)NC(=O)CCc1cccnc1)C(=O)N[C@@H](CC(N)=O)C(N)=O ({Propanoyl(3-(3-pyridyl))}-FFRPRN-NH2)
Activity (Neuromedin-U receptor 2 [3]): Active | Activity [7]: Active

Compound: N=C(N)NCCC[C@H](NC(=O)[C@@H]1CCCN1C(=O)[C@H](CCCNC(=N)N)NC(=O)[C@H](Cc1ccccc1)NC(=O)[C@H](Cc1ccc2ccccc2c1)NC(=O)CCc1cccnc1)C(=O)N[C@@H](CC(N)=O)C(N)=O ({Propanoyl(3-(3-pyridyl))}-[2Nal]FRPRN-NH2)
Activity (Neuromedin-U receptor 2 [3]): Active

Compound: Ac-FFRPRN-NH2
Activity (Neuromedin-U receptor 2 [3]): inactive | Activity [7]: inactive
